What was measured:
[1] = system: DU-145; test: Cytotoxicity against human DU145 cells after 48 hrs by SRB assay; format: functional; conditions: DU-145, 48 h; for GI50: read-out: GI50; for CC50: read-out: pLC50 (the source's name) (converted)
[2] = system: NCI/ADR-RES; test: Growth inhibition of human NCI/ADR-RES cells assessed as cell growth at 10^-7 M incubated for 48 hrs by sulforhodamine B assay relative to control; format: functional; conditions: read-out: Activity
[3] = system: EKVX; test: Growth inhibition of human EKVX cells assessed as cell growth at 10^-8 M incubated for 48 hrs by sulforhodamine B assay relative to control; format: functional; conditions: read-out: Activity
[4] = system: UACC-62; test: Growth inhibition of human UACC62 cells assessed as cell growth at 10^-8 M incubated for 48 hrs by sulforhodamine B assay relative to control; format: functional; conditions: UACC-62, 48 h, read-out: Activity
[5] = system: HOP-62; test: Growth inhibition of human HOP62 cells assessed as cell growth at 10^-6 M incubated for 48 hrs by sulforhodamine B assay relative to control; format: functional; conditions: HOP-62, 48 h, read-out: Activity
[6] = system: SK-MEL-5; test: Growth inhibition of human SK-MEL-5 cells assessed as cell growth at 10^-8 M incubated for 48 hrs by sulforhodamine B assay relative to control; format: functional; conditions: SK-MEL-5, 48 h, read-out: Activity
[7] = system: M14; test: Growth inhibition of human M14 cells assessed as cell growth at 10^-6 M incubated for 48 hrs by sulforhodamine B assay relative to control; format: functional; conditions: M14, 48 h, read-out: Activity
[8] = system: HCC 2998; test: Cytotoxicity against human HCC2998 cells after 48 hrs by SRB assay; format: functional; conditions: HCC 2998, 48 h; for GI50: read-out: GI50; for TGI: read-out: TGI
[9] = system: HL-60(TB); test: Growth inhibition of human HL-60(TB) cells assessed as cell growth at 10^-8 M incubated for 48 hrs by sulforhodamine B assay relative to control; format: functional; conditions: HL-60, 48 h, read-out: Activity
[10] = system: UACC-62; test: Growth inhibition of human UACC62 cells assessed as cell growth at 10^-7 M incubated for 48 hrs by sulforhodamine B assay relative to control; format: functional; conditions: UACC-62, 48 h, read-out: Activity
[11] = system: SK-MEL-28; test: Growth inhibition of human SK-MEL-28 cells assessed as cell growth at 10^-8 M incubated for 48 hrs by sulforhodamine B assay relative to control; format: functional; conditions: SK-MEL-28, 48 h, read-out: Activity
[12] = system: HOP-62; test: Cytotoxicity against human HOP62 cells after 48 hrs by SRB assay; format: functional; conditions: HOP-62, 48 h; for GI50: read-out: GI50; for CC50: read-out: LC50 (the source's name); for TGI: read-out: TGI
[13] = system: U-251; test: Growth inhibition of human U251 cells assessed as cell growth at 10^-8 M incubated for 48 hrs by sulforhodamine B assay relative to control; format: functional; conditions: U-251, 48 h, read-out: Activity
[14] = system: A549; test: Growth inhibition of human A549/ATCC cells assessed as cell growth at 10^-4 M incubated for 48 hrs by sulforhodamine B assay relative to control; format: functional; conditions: A549, 48 h, read-out: Activity
[15] = system: CCRF-CEM; test: Antiproliferative activity against human CEM cells after 72 hrs by Coulter counter method; format: functional, cell-based
Outline: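 Cell count assay in 96-well microtiter plates; (5–7.5) × 10⁴ tumor cells per well plus test compound. Cells proliferated at 37 °C in humidified CO₂-controlled atmosphere, 48 h for murine leukemia L1210, 72 h for human lymphocytic CEM and cervix carcinoma HeLa. Counted by Coulter counter; IC₅₀ is the concentration that inhibits proliferation by 50%.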

[16] = system: SF-268; test: Growth inhibition of human SF268 cells assessed as cell growth at 10^-8 M incubated for 48 hrs by sulforhodamine B assay relative to control; format: functional; conditions: SF-268, 48 h, read-out: Activity
[17] = system: NCI-H322M; test: Cytotoxicity against human NCI-H322M cells after 48 hrs by SRB assay; format: functional; conditions: for GI50: read-out: GI50; for TGI: read-out: TGI; for CC50: read-out: pLC50 (the source's name) (converted)
[18] = system: K562; test: Growth inhibition of human K562 cells assessed as cell growth at 10^-8 M incubated for 48 hrs by sulforhodamine B assay relative to control; format: functional; conditions: K562, 48 h, read-out: Activity
[19] = system: PC-3; test: Growth inhibition of human PC3 cells assessed as cell growth at 10^-6 M incubated for 48 hrs by sulforhodamine B assay relative to control; format: functional; conditions: PC-3, 48 h, read-out: Activity
[20] = system: SF-295; test: Growth inhibition of human SF295 cells assessed as cell growth at 10^-6 M incubated for 48 hrs by sulforhodamine B assay relative to control; format: functional; conditions: SF-295, 48 h, read-out: Activity
[21] = system: SK-MEL-28; test: Cytotoxicity against human SK-MEL-28 cells after 48 hrs by SRB assay; format: functional; conditions: SK-MEL-28, 48 h; for GI50: read-out: GI50; for TGI: read-out: TGI
[22] = system: TK-10; test: Growth inhibition of human TK10 cells assessed as cell growth at 10^-7 M incubated for 48 hrs by sulforhodamine B assay relative to control; format: functional; conditions: TK-10, 48 h, read-out: Activity
[23] = system: NCI-H460; test: Growth inhibition of human NCI-H460 cells assessed as cell growth at 10^-7 M incubated for 48 hrs by sulforhodamine B assay relative to control; format: functional; conditions: NCI-H460, 48 h, read-out: Activity
[24] = system: Malme-3M; test: Cytotoxicity against human MALME-3M cells after 48 hrs by SRB assay; format: functional; conditions: for GI50: read-out: GI50; for CC50: read-out: LC50 (the source's name); for TGI: read-out: TGI
[25] = system: OVCAR-8; test: Growth inhibition of human OVCAR8 cells assessed as cell growth at 10^-7 M incubated for 48 hrs by sulforhodamine B assay relative to control; format: functional; conditions: OVCAR-8, 48 h, read-out: Activity
[26] = system: TK-10; test: Growth inhibition of human TK10 cells assessed as cell growth at 10^-4 M incubated for 48 hrs by sulforhodamine B assay relative to control; format: functional; conditions: TK-10, 48 h, read-out: Activity
[27] = system: K562; test: Growth inhibition of human K562 cells assessed as cell growth at 10^-7 M incubated for 48 hrs by sulforhodamine B assay relative to control; format: functional; conditions: K562, 48 h, read-out: Activity
[28] = system: TK-10; test: Cytotoxicity against human TK10 cells after 48 hrs by SRB assay; format: functional; conditions: TK-10, 48 h; for GI50: read-out: GI50; for CC50: read-out: LC50 (the source's name)
[29] = system: U-251; test: Growth inhibition of human U251 cells assessed as cell growth at 10^-6 M incubated for 48 hrs by sulforhodamine B assay relative to control; format: functional; conditions: U-251, 48 h, read-out: Activity
[30] = system: BT-549; test: Growth inhibition of human BT549 cells assessed as cell growth at 10^-6 M incubated for 48 hrs by sulforhodamine B assay relative to control; format: functional; conditions: BT-549, 48 h, read-out: Activity
[31] = read-out: pLC50 (the source's name) (converted)
[32] = read-out: LC50 (the source's name)

C#C[C@@]1(O)[C@@H](CO)O[C@@H](n2cc(Br)c3c(N)ncnc32)[C@@H]1O
GI50 [1]: 0.0628 to 0.151 µM | TGI ([1]; read-out: TGI): > 100 µM | CC50 [1]: > 100 µM | TGI ([1]; read-out: pTGI (converted)): > 100 µM | growth at 0.1 µM [2]: 34 to 41% | growth at 0.01 µM [3]: 85% | growth at 0.01 µM [4]: 93 to 101% | growth at 1 µM [5]: 12 to 29% | growth at 0.01 µM [6]: 93 to 96% | growth at 1 µM [7]: 20 to 24% | GI50 [8]: 0.169 to 0.24 µM | TGI [8]: 0.525 to 1.25 µM | CC50 [8, 31]: > 100 µM | growth at 0.01 µM [9]: 81 to 82% | growth at 0.1 µM [10]: 56 to 84% | growth at 0.01 µM [11]: 93 to 96% | GI50 [12]: 0.211 to 0.427 µM | CC50 [12]: > 100 µM | TGI [12]: 4.76 to 100 µM | growth at 0.01 µM [13]: 57 to 87% | growth at 100 µM [14]: 9 to 12% | IC50 [15]: 0.03 µM | growth at 0.01 µM [16]: 83 to 93% | GI50 [17]: 0.326 to 0.372 µM | TGI [17]: 4.74 to 5.41 µM | CC50 [17]: > 100 µM | growth at 0.01 µM [18]: 87 to 99% | growth at 1 µM [19]: 8 to 12% | growth at 1 µM [20]: 24 to 36% | GI50 [21]: 3.05 to 4.37 µM | CC50 [21, 32]: > 100 µM | TGI [21]: 30.2 to 48.1 µM | growth at 0.1 µM [22]: 99 to 103% | growth at 0.1 µM [23]: 9 to 27% | GI50 [24]: 0.627 to 0.799 µM | CC50 [24]: 81.9 to 82.6 µM | TGI [24]: 12.2 to 14.1 µM | growth at 0.1 µM [25]: 28 to 43% | growth at 100 µM [26]: 7% | growth at 0.1 µM [27]: 27 to 48% | GI50 [28]: 0.411 to 0.481 µM | CC50 [28]: > 100 µM | TGI ([28]; read-out: TGI): 85.8 to 100 µM

C#C[C@@]1(O)[C@@H](CO)O[C@@H](n2cc(I)c3c(N)ncnc32)[C@@H]1O
GI50 [1]: 0.0983 to 0.164 µM | TGI ([1]; read-out: TGI): > 100 µM | CC50 [1]: > 100 µM | TGI ([1]; read-out: pTGI (converted)): > 100 µM | growth at 0.1 µM [2]: 41 to 47% | growth at 0.01 µM [3]: 79 to 90% | growth at 1 µM [29]: 6 to 9% | growth at 0.01 µM [4]: 95% | growth at 1 µM [5]: 33 to 61% | growth at 0.01 µM [6]: 87 to 94% | growth at 1 µM [7]: 38 to 43% | GI50 [8]: 0.221 to 0.267 µM | CC50 [8, 32]: > 100 µM | TGI [8]: 2.6 to 3.47 µM | growth at 1 µM [30]: 17 to 32% | growth at 0.01 µM [9]: 83% | growth at 0.1 µM [10]: 81 to 84% | growth at 0.01 µM [11]: 88 to 97% | GI50 [12]: 0.367 to 1.52 µM | CC50 [12]: > 100 µM | TGI [12]: 6.28 to 12 µM | growth at 0.01 µM [13]: 94 to 99% | growth at 100 µM [14]: 4 to 8% | IC50 [15]: 0.12 µM | growth at 0.01 µM [16]: 92% | GI50 [17]: 0.405 to 0.683 µM | TGI [17]: 7.49 to 42.8 µM | CC50 [17]: > 100 µM | growth at 0.01 µM [18]: 95 to 102% | growth at 1 µM [19]: 13 to 14% | growth at 1 µM [20]: 31 to 35% | GI50 [21]: 1.56 to 2.46 µM | TGI [21]: 9.27 to 14 µM | CC50 [21, 31]: > 100 µM | growth at 0.1 µM [22]: 85 to 96% | growth at 0.1 µM [23]: 37 to 56% | GI50 [24]: 0.525 to 1.3 µM | CC50 [24]: > 100 µM | TGI [24]: 2.76 to 4.16 µM | growth at 0.1 µM [25]: 32 to 35% | growth at 0.1 µM [27]: 35 to 41% | GI50 [28]: 0.551 to 0.572 µM | CC50 [28]: > 100 µM | TGI ([28]; read-out: TGI): 5.51 µM | TGI ([28]; read-out: pTGI (converted)): 5.5 µM

From ChEMBL document CHEMBL4270599, “Synthesis of a 3'-C-ethynyl-β-d-ribofuranose purine nucleoside library: Discovery of C7-deazapurine analogs as potent antiproliferative nucleosides” (Eur J Med Chem, 2018)
